These results are taken from article PMC9064907 (RSC Advances, 2019).

For test [1], the system named is HCT-116 (human colorectal carcinoma). The test can be described thus: MTT cytotoxicity assay, HCT-116. The note with it: for IC50: read-out: IC50 (µM) ± SD HCT-116; for Therapeutic index (TI) HCT-116: TI = IC50 against normal cells (RPE-1)/IC50 against cancer cells (HCT-116). It is filed as cell-based. In a few lines:
(§1)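 Cells were kept in DMEM with 10% heat-inactivated FBS and penicillin/streptomycin at 37 °C under 5% CO2. MTT (2.5 mg mL−1) was added for 4 h, formazan dissolved in DMSO and A570 read. Viability is % of untreated control. Triplicates were repeated on three days; mean ± SD; IC50 by probit analysis.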

Test [2] deals with MCF-7 (human breast adenocarcinoma). As to the kind of experiment: MTT cytotoxicity assay, MCF-7. Type of test: cell-based. The following applies: for IC50: read-out: IC50 (µM) ± SD MCF-7; for Therapeutic index (TI) MCF-7: TI = IC50 against normal cells (RPE-1)/IC50 against cancer cells (MCF-7). Summed up: as §1
For test [3], the system named is RPE-1 (human normal Retina pigmented epithelium). The test can be described thus: MTT cytotoxicity assay, RPE-1 normal cells. Type of test: cell-based. The following applies: read-out: IC50 (µM) ± SD RPE-1. In a few lines:
as §1
In general terms: Formazan colour is commonly taken as a measure of viable cells.

Test [4] relates to MCF-7 cells. As to the kind of experiment: Apoptosis quantification by flow cytometry. It is filed as cell-based, human. The following applies: MCF-7, treated at IC50 (2: 18.7 µM; 14: 15.6 µM), 24 h; for apoptosis percentage, early apoptosis: control 1.84 ± 0.63; for apoptosis percentage, late apoptosis: control 2.94 ± 0.5%.
Test [5] deals with MCF-7 cells. As to the kind of experiment: Apoptosis detection by fluorescent Hoechst 33258 staining. It is filed as cell-based, human. The following applies: MCF-7, treated at IC50 (2: 18.7 µM; 14: 15.6 µM), 24 h.
[6] abbreviates: MTT assay, 48 h, normal RPE-1 cells.

Where two headings read alike, the source gives them in different places.

Turning to `CS(=O)(=O)c1nc(N)n(-c2ccc(C(=O)O)cc2)n1` [Compound 17, 4-(5-amino-3-(methylsulfonyl)-1H-1,2,4-triazol-1-yl) benzoic acid], the IC50 in test [1] (Homo sapiens, HCT-116, 48 h) stood at 34.2 ± 5.2 µM; in test [2] (Homo sapiens, MCF7, 48 h), 21.9 ± 4.2 µM; in test [3] (Homo sapiens, RPE-1, 48 h), 48.5 ± 9.8 µM. For the same compound, the “Therapeutic index (TI) HCT-116” value in test [1] stood at 1.4. In addition, in test [2], the “Therapeutic index (TI) MCF-7” value came to 2.2.
On to `Nc1nc(Oc2ccccc2)nn1-c1ccc(C(=O)O)cc1` [Compound 2, 4-(5-Amino-3-phenoxy-1H-1,2,4-triazol-1-yl)benzoic acid], for which the IC50 in test [1] (Homo sapiens, HCT-116, 48 h) is 25.7 ± 4.1 µM; in test [2] (Homo sapiens, MCF7, 48 h), 18.7 ± 3.5 µM; in test [3] (Homo sapiens, RPE-1, 48 h), 61.2 ± 10.9 µM. Besides, the “Therapeutic index (TI) HCT-116” value in test [1] amounted to 2.4. Besides, the “Therapeutic index (TI) MCF-7” value in test [2] is on record as 3.3. In addition, the “apoptosis percentage, early apoptosis” value with MCF-7 cells [4] is listed as 17.82 ± 1.30%. The “apoptosis percentage, late apoptosis” value in the test with MCF-7 cells [4] is 24.91 ± 1.98%. For the same compound, in the test with MCF-7 cells [5], the “Nuclear morphological changes (Hoechst 33258)” value was “DNA fragmentation and typical marks of apoptosis are evident”.
For `CSc1nc(/N=C/c2ccc(O)cc2)n(-c2ccc(C(=O)O)cc2)n1` [Compound 9, (E)-4-(5-((4-Hydroxybenzylidene)amino)-3-(methylthio)-1H-1,2,4-triazol-1-yl)benzoic acid], the IC50 stood at 39.1 ± 5.6 µM in test [1] (Homo sapiens, HCT-116, 48 h); 34.8 ± 5.5 µM in test [2] (Homo sapiens, MCF7, 48 h); 68 ± 16.7 µM in test [3] (Homo sapiens, RPE-1, 48 h). Further, the “Therapeutic index (TI) HCT-116” value in test [1] is given as 1.7. In test [2], the “Therapeutic index (TI) MCF-7” value is listed as 2.0.
Turning to `O=C(O)c1ccc(-n2nc(Oc3ccccc3)nc2NC(=S)NCc2ccccc2)cc1` [Compound 15, 4-(5-(3-Benzylylthioureido)(3-phenoxy)-1H-1,2,4-triazol-1-yl)benzoic acid], the “Therapeutic index (TI) HCT-116” value in test [1] was 3.8. Moreover, the IC50 in test [1] (MTT assay, 48 h, HCT-116) came to 23.9 ± 4.5 µM; in test [2] (MTT assay, 48 h, MCF-7), 24 ± 4.3 µM; in test [3] (setting [6]), 91.6 ± 15.9 µM. Moreover, the “Therapeutic index (TI) MCF-7” value in test [2] is given as 3.8.
For `COC(=O)c1ccc(-n2nc(SC)nc2N)cc1` [Compound 16, methyl 4-(5-amino-3-(methylthio)-1H-1,2,4-triazol-1-yl)benzoate], the IC50 was 37.3 ± 6.1 µM in test [1] (Homo sapiens, HCT-116, 48 h); 23.4 ± 3.5 µM in test [2] (Homo sapiens, MCF7, 48 h); 39.1 ± 9.9 µM in test [3] (Homo sapiens, RPE-1, 48 h). The “Therapeutic index (TI) HCT-116” value in test [1] amounted to 1.0. For the same compound, the “Therapeutic index (TI) MCF-7” value in test [2] stood at 1.7.
Take `COc1cccc2c1C(=O)c1c(O)c3c(c(O)c1C2=O)C[C@@](O)(C(=O)CO)C[C@@H]3O[C@H]1C[C@H](N)[C@H](O)[C@H](C)O1` [Doxorubicin, reference compound]: the IC50 in test [1] (Homo sapiens, HCT-116, 48 h) amounted to 22.6 ± 3.9 µM; in test [2] (Homo sapiens, MCF7, 48 h), 19.7 ± 3.1 µM; in test [3] (Homo sapiens, RPE-1, 48 h) it was 64 ± 13.2 µM. Also, the “Therapeutic index (TI) HCT-116” value in test [1] amounted to 2.8. For the same compound, in test [2], the “Therapeutic index (TI) MCF-7” value was found to be 3.3.
The like results for `COc1ccc(O)c(/C=N/c2nc(SC)nn2-c2ccc(C(=O)O)cc2)c1` [Compound 4, (E)-4-(5-((2-Hydroxy-5-methoxybenzylidene)amino)-3-(methylthio)-1H-1,2,4-triazol-1-yl)benzoic acid] were, in that order, 35.2 ± 5.2 µM, 27.3 ± 4.2 µM, 55.3 ± 11.1 µM, 1.6 and 2.0.
The like results for `CSc1nc(/N=C/c2cc(C)ccc2O)n(-c2ccc(C(=O)O)cc2)n1` [Compound 3, (E)-4-(5-((2-Hydroxy-5-methylbenzylidene)amino)-3-(methylthio)-1H-1,2,4-triazol-1-yl)benzoic acid] were, in that order, 36 ± 6.1 µM, 23.9 ± 1.6 µM, 43.9 ± 10.5 µM, 1.2 and 1.8.
On the same counts, the results for `CSc1nc(/N=C/c2cccc(O)c2)n(-c2ccc(C(=O)O)cc2)n1` [Compound 8, (E)-4-(5-((3-Hydroxybenzylidene)amino)-3-(methylthio)-1H-1,2,4-triazol-1-yl)benzoic acid] are 34.6 ± 6.1 µM, 31.2 ± 5.6 µM, 70.1 ± 15.3 µM, 2.0 and 2.2.
`CSc1nc(NC(=S)NCCc2ccccc2)n(-c2ccc(C(=O)O)cc2)n1` [Compound 14, 4-(3-(Methylthio)-5-(3-phenethylthioureido)-1H-1,2,4-triazol-1-yl)benzoic acid]: the IC50 in test [1] (Homo sapiens, HCT-116, 48 h) stood at 28.3 ± 5.2 µM; in test [2] (Homo sapiens, MCF7, 48 h), 15.6 ± 2.2 µM; in test [3] (Homo sapiens, RPE-1, 48 h), 45.8 ± 8.9 µM. Besides, in test [1], the “Therapeutic index (TI) HCT-116” value amounted to 1.6. Moreover, in test [2], the “Therapeutic index (TI) MCF-7” value came to 2.9. For the same compound, in the test with MCF-7 cells [4], the “apoptosis percentage, early apoptosis” value was determined as 29.11 ± 1.44%. Besides, in the test on MCF-7 cells [4], the “apoptosis percentage, late apoptosis” value is 45.47 ± 2.10%. Further, the “Nuclear morphological changes (Hoechst 33258)” value in the test on MCF-7 cells [5] was “DNA fragmentation and typical marks of apoptosis are evident”.
Turning to `Cc1ccc(O)c(/C=N/c2nc(Oc3ccccc3)nn2-c2ccc(C(=O)O)cc2)c1` [Compound 10, (E)-4-(5-((2-Hydroxy-5-methylbenzylidene)amino)-3-phenoxy-1H-1,2,4-triazol-1-yl)benzoic acid], the IC50 was determined as 33.7 ± 5.2 µM in test [1] (Homo sapiens, HCT-116, 48 h); 30.3 ± 5.3 µM in test [2] (Homo sapiens, MCF7, 48 h); 74 ± 16.5 µM in test [3] (Homo sapiens, RPE-1, 48 h). Further, the “Therapeutic index (TI) HCT-116” value in test [1] came out at 2.2. In addition, the “Therapeutic index (TI) MCF-7” value in test [2] came to 2.4.
Take `CSc1nc(NC(=S)NCc2ccccc2)n(-c2ccc(C(=O)O)cc2)n1` [Compound 13, 4-(3-(Methylthio)-5-(3-benzylylthioureido)-1H-1,2,4-triazol-1-yl)benzoic acid]: the “Therapeutic index (TI) HCT-116” value in test [1] came out at 2.1. Also, the IC50 in test [1] (MTT assay, 48 h, HCT-116) worked out at 30.1 ± 4.1 µM; in test [2] (MTT assay, 48 h, MCF-7), 23.4 ± 4.6 µM; in test [3] (setting [6]) it was 63.9 ± 13.5 µM. Also, in test [2], the “Therapeutic index (TI) MCF-7” value was 2.7.
Regarding `CSc1nc(N)n(-c2ccc(C(=O)O)cc2)n1` [Compound 1, 4-(5-Amino-3-(methylthio)-1H-1,2,4-triazol-1-yl)benzoic acid], the IC50 came out at 41.8 ± 6.5 µM in test [1] (Homo sapiens, HCT-116, 48 h); 32.9 ± 5.3 µM in test [2] (Homo sapiens, MCF7, 48 h); 61 ± 13.9 µM in test [3] (Homo sapiens, RPE-1, 48 h). In addition, in test [1], the “Therapeutic index (TI) HCT-116” value is 1.5. Besides, the “Therapeutic index (TI) MCF-7” value in test [2] amounted to 1.9.
The like results for `CSc1nc(/N=C/c2cc(Br)ccc2O)n(-c2ccc(C(=O)O)cc2)n1` [Compound 6, (E)-4-(5-((5-Bromo-2-hydroxybenzylidene)amino)-3-(methylthio)-1H-1,2,4-triazol-1-yl)benzoic acid] were, in that order, 37.6 ± 6.4 µM, 31.3 ± 5.1 µM, 59.4 ± 11.7 µM, 1.6 and 1.9.
As for `O=C(O)c1ccc(-n2nc(Oc3ccccc3)nc2/N=C/c2cc([N+](=O)[O-])ccc2O)cc1` [Compound 12, (E)-4-(5-((2-Hydroxy-5-nitrobenzylidene)amino)-3-phenoxy-1H-1,2,4-triazol-1-yl)benzoic acid], the IC50 in test [1] (Homo sapiens, HCT-116, 48 h) amounted to 26.8 ± 4.5 µM; in test [2] (Homo sapiens, MCF7, 48 h) it was 21.6 ± 3.1 µM; in test [3] (Homo sapiens, RPE-1, 48 h) it was 62.8 ± 13.9 µM. In addition, the “Therapeutic index (TI) HCT-116” value in test [1] is given as 2.3. Besides, the “Therapeutic index (TI) MCF-7” value in test [2] amounted to 2.9.
The like results for `COc1ccc(O)c(/C=N/c2nc(Oc3ccccc3)nn2-c2ccc(C(=O)O)cc2)c1` [Compound 11, (E)-4-(5-((2-Hydroxy-5-methoxybenzylidene)amino)-3-phenoxy-1H-1,2,4-triazol-1-yl)benzoic acid] were, in that order, 33.1 ± 4.4 µM, 27.5 ± 4.1 µM, 58.5 ± 10.7 µM, 1.8 and 2.1.
As to `COc1cc(/C=N/c2nc(SC)nn2-c2ccc(C(=O)O)cc2)ccc1O` [Compound 7, (E)-4-(5-((4-Hydroxy-3-methoxybenzylidene)amino)-3-(methylthio)-1H-1,2,4-triazol-1-yl)benzoic acid], the IC50 in test [1] (Homo sapiens, HCT-116, 48 h) is 29.8 ± 4.2 µM; in test [2] (Homo sapiens, MCF7, 48 h) it was 29.4 ± 5.3 µM; in test [3] (Homo sapiens, RPE-1, 48 h), 61.1 ± 12.5 µM. Also, the “Therapeutic index (TI) HCT-116” value in test [1] was 2.1. For the same compound, in test [2], the “Therapeutic index (TI) MCF-7” value worked out at 2.1.
For `CSc1nc(/N=C/c2cc([N+](=O)[O-])ccc2O)n(-c2ccc(C(=O)O)cc2)n1` [Compound 5, (E)-4-(5-((2-Hydroxy-5-nitrobenzylidene)amino)-3-(methylthio)-1H-1,2,4-triazol-1-yl)benzoic acid], the IC50 in test [1] (Homo sapiens, HCT-116, 48 h) was found to be 24 ± 4.5 µM; in test [2] (Homo sapiens, MCF7, 48 h), 20 ± 4.1 µM; in test [3] (Homo sapiens, RPE-1, 48 h), 60.2 ± 12.8 µM. Besides, the “Therapeutic index (TI) HCT-116” value in test [1] is 2.5. Further, the “Therapeutic index (TI) MCF-7” value in test [2] is given as 3.0.

As a reminder, the IC50 is the concentration that gives 50% inhibition.
